In ChEMBL document CHEMBL4342521 (J Med Chem, 2020):
Calls of active or inactive are those of the source. The rule behind the calls is not given here.

Columns and labels:
[1] = target: T1, Protein deacetylase HDAC6 (Homo sapiens, UniProt Q9UBN7); test: Inhibition of recombinant HDAC6 (unknown origin) using Boc-Lys(acetyl)-AMC as substrate preincubated for 1 hr followed by substrate addition and measured after 2 hrs by fluorescence based micro plate reader analysis
T1 sequence (Q9UBN7 whole entry): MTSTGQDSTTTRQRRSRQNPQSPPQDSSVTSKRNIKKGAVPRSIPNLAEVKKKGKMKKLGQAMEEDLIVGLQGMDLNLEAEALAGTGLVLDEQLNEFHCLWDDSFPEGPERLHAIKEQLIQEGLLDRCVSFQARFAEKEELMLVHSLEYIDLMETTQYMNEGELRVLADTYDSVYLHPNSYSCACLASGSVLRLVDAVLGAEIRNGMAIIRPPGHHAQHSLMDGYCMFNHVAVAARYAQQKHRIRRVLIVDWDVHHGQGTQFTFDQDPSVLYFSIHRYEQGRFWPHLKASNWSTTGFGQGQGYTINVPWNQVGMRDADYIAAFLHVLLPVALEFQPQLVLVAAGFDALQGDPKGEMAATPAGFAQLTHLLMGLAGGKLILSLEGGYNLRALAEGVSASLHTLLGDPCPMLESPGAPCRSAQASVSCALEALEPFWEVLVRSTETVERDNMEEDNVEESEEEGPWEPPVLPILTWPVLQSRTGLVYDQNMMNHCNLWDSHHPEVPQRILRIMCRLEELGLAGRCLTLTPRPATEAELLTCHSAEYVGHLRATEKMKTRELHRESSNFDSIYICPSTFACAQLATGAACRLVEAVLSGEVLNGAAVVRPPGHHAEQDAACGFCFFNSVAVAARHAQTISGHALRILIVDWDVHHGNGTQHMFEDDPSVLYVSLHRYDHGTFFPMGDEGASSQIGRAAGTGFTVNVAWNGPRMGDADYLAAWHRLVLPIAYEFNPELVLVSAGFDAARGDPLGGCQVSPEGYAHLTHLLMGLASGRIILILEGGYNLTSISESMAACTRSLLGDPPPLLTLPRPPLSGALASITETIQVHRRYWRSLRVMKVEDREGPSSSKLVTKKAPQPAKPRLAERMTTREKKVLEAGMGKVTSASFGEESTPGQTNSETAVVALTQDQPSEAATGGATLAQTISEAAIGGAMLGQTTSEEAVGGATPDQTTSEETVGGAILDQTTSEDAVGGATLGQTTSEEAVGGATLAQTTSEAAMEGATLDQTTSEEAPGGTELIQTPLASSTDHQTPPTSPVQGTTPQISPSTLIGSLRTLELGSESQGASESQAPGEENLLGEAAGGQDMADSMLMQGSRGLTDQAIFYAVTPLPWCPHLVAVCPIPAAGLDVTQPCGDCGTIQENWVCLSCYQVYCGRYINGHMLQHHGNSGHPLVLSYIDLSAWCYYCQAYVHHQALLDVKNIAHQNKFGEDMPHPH

CCRF-CEM = test: Antiproliferative activity against human CCRF-CEM cells assessed as reduction in cell viability after 48 hrs by CellTiter-Blue assay; format: functional; conditions: read-out: LC50 (the source's name)
In short: (§1)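 Cells grown in RPMI1640 with 10% FBS at 37 °C, 5% CO₂. 5,000–10,000 cells/well were pre-incubated overnight, and a time-zero CellTiter-Blue read was taken. Six 10-fold dilutions (top final 10 μM) were applied for 48 h, followed by 0.125 mg/mL CellTiter-Blue for 2–4 h. Resorufin fluorescence was read at ex 560/em 590 nm. […] Triplicates.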

RPMI-8226 = test: Antiproliferative activity against human RPMI8226 cells assessed as reduction in cell viability after 48 hrs by CellTiter-Blue assay; format: functional; conditions: RPMI-8226, 48 h, read-out: LC50 (the source's name); in short: as §1
HOP-62 = test: Antiproliferative activity against human HOP62 cells assessed as reduction in cell viability after 48 hrs by CellTiter-Blue assay; format: functional; conditions: HOP-62, 48 h, read-out: LC50 (the source's name); in short: as §1
ACHN = test: Antiproliferative activity against human ACHN cells assessed as reduction in cell viability after 48 hrs by CellTiter-Blue assay; format: functional; conditions: read-out: LC50 (the source's name); in short: as §1
Hs-578T = test: Antiproliferative activity against human Hs 578T cells assessed as reduction in cell viability after 48 hrs by CellTiter-Blue assay; format: functional; conditions: read-out: LC50 (the source's name); in short: as §1
BT-549 = test: Antiproliferative activity against human BT549 cells assessed as reduction in cell viability after 48 hrs by CellTiter-Blue assay; format: functional; conditions: BT-549, 48 h, read-out: LC50 (the source's name); in short: as §1
RS4-11 [2] = test: Antiproliferative activity agaisnt human RS4:11 cells expressing wild type p53/FLT3 assessed as cell death at 10 uM after 48 hrs by CellTiter-blue assay; format: functional, cell-based
U-937 = test: Antiproliferative activity agaisnt p53 null human U937 cells at 10 uM after 48 hrs by CellTiter-blue assay; format: functional, cell-based
MV4-11 [3] = test: Down regulation of FTL3 in human MV4-11 cells harboring wild type p53/FLT3-ITD mutant at 50 to 200 nM after 24 hrs by Western blot analysis; format: functional, cell-based
In short: (§2)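 Cells (1,500,000 per well) grown 12 h, then drug-treated as specified. Lysed in RIPA buffer, sonicated, centrifuged, protein normalized by BCA. Run on 4–12% Bis-Tris gels in MES, transferred, probed overnight at 4 °C with primary antibodies at 1/1000. Actin served as reference for LC3-II quantitation.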

MV4-11 [4] = test: Inhibition of ERK phosphorylation in human MV4-11 cells harboring wild type p53/FLT3-ITD mutant at 50 to 200 nM after 24 hrs by Western blot analysis; format: cell-based; in short: as §2
MV4-11 [5] = test: Inhibition of p53 degradation in human MV4-11 cells harboring wild type p53/FLT3-ITD mutant assessed as cleavage of pro caspase-3 at 100 nM after 24 hrs in presence of MDM2 inhibitor RG7388 by Western blot analysis; format: functional, cell-based; in short: as §2
HL-60 = test: Induction of apoptosis in p53 null human HL60 cells harboring wild type FLT3 assessed as cleavage of pro-caspase 3 at 50 to 200 nM after 24 hrs by Western blot analysis; format: functional, cell-based; in short: as §2
RS4-11 [6] = test: Upregulation of P21WAF1/Cip1 protein expression in human RS4:11 cells harboring wild type p53/FLT3 at 50 to 200 nM after 24 hrs by Western blot analysis; format: functional, cell-based
In short: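 RS4;11 cells were cultured in RPMI-1640 with 10% FBS and HL-60 cells in IMDM with 20% FBS. Cells were plated at 1,500,000 per well, grown 12 h, then drug-treated. Lysis was in RIPA buffer with sonication and centrifugation, and loading was normalized by BCA. Lysates were run on 4–12% Bis-Tris gels in MES buffer and transferred, and membranes were probed overnight at 4 °C with 1/1000 primary antibodies.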

RS4-11 [7] = test: Down regulation of STAT5 expression in human RS4:11 cells harboring wild type p53/FLT3 assessed as cleavage of pro-caspase 3 at 50 to 200 nM after 24 hrs by Western blot analysis; format: functional, cell-based; in short: as §2
MV4-11 [8] = test: Inhibition of p53 degradation in human MV4-11 cells at 200 nM after 24 hrs in presence of 5 nM bortezomib by Western blot analysis; format: functional, cell-based; in short: as §2

CCCNNC(=O)/C=C/c1ccc(CNCCc2c(C)[nH]c3ccccc23)cc1.O=C(O)C(F)(F)F
IC50 [1]: > 50 µM | CC50 (CCRF-CEM): > 10 µM | CC50 (RPMI-8226): > 10 µM | CC50 (HOP-62): > 10 µM | CC50 (ACHN): > 10 µM | CC50 (Hs-578T): > 10 µM | CC50 (BT-549): > 10 µM | Activity (RS4-11 [2]): Active | Activity (U-937): Active | Activity (MV4-11 [3]): Active | inhibition (MV4-11 [4]): Active | inhibition (MV4-11 [5]): Active | Activity (HL-60): inactive | Activity (RS4-11 [6]): Active | Activity (RS4-11 [7]): inactive | inhibition (MV4-11 [8]): Active
